Data taken from PMC5696082 (Analytical biochemistry, 2017).

Tests used:
[1] = Background hydrolysis of substrates in phosphate buffer; format: physicochemical; details: phosphate buffer 100 mM, pH 8, 0.1 mg/mL BSA
[2] = Fluorophore characterization; format: physicochemical; details: for Maximum λemm / Maximum λexc / Relative Fluorescence Intensity: 37°C, phosphate buffer 100 mM pH 8, 0.1 mg/mL BSA, 1% DMSO
Method in brief: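 Fluorophores dissolved in 100 mM phosphate buffer, pH 8, 0.1 mg/mL BSA, 1% DMSO, at 37°C. Excitation and emission maxima found by scanning fluorescence intensity at 2 nm steps on a plate spectrophotometer. Relative intensity expressed as RFU per nmol.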

Kinetic properties [3] = substrate: CCCCC(C)CCC(=O)Nc1ccc(OC)nc1C; assay: Kinetic properties; format: biochemical, human; details: 37°C, pH 8
Kinetic properties [4] = substrate: COc1ccc2cc(C(C#N)OC(C)=O)ccc2c1; assay: Kinetic properties; format: biochemical, human; details: 37°C, pH 8
[5] = other: hCE1, 6 substrate concentrations 3.13-100 µM
[6] = other: hCE2, 6 substrate concentrations 3.13-100 µM

Row | Molecule | Maximum λemm [2] [nm] | Maximum λexc [2] [nm] | Relative Fluorescence Intensity [2] | other results
1 | CC(=O)Oc1ccc([N+](=O)[O-])cc1 [4-NPA, 4-nitrophenyl acetate] | – | – | – | Rate of background hydrolysis [1]: 610 pmol/min
2 | COc1ccc(N)c(C)n1 [I, 2-methoxy-5-amino-6-methylpyridine] | 394 | 304 | 4,400 RFU/nmol | –
3 | COc1ccc(N)cn1 [II, 2-methoxy-5-aminopyridine] | 398 | 304 | 3,100 RFU/nmol | –
4 | COc1nc(C)ccc1N [V, 2-methyl-5-amino-6-methoxypyridine] | 364 | 292 | 1,100 RFU/nmol | Fluorescence, fold less than I [2]: 4 fold
5 | COc1ccc2cc(C=O)ccc2c1 [VI, 6-methoxynaphthaldehyde] | 462 | 320 | 2,600 RFU/nmol | –
6 | hCE1 (Homo sapiens) (protein) GHPSSPPVVDTVHGKVLGKFVSLEGFAQPVAIFLGIPFAKPPLGPLRFTPPQPAEPWSFVKNATSYPPMCTQDPKAGQLLSELFTNRKENIPLKLSEDCLYLNIYTPADLTKKNRLPVMVWIHGGGLMVGAASTYDGLALAAHENVVVVTIQYRLGIWGFFSTGDEHSRGNWGHLDQVAALRWVQDNIASFGGNPGSVTIFGESAGGESVSVLVLSPLAKNLFHRAISESGVALTSVLVKKGDVKPLAEQIAITAGCKTTTSAVMVHCLRQKTEEELLETTLKMKFLSLDLQGDPRESQPLLGTVIDGMLLLKTPEELQAERNFHTVPYMVGINKQEFGWLIPMQLMSYPLSEGQLDQKTAMSLLWKSYPLVCIAKELIPEATEKYLGGTDDTVKKKDLFLDLIADVMFGVPSVIVARNHRDAGAPTYMYEFQYRPSFSSDMKPKTVIGDHGDELFSVFGAPFLKEGASEEEIRLSKMVMKFWANFARNGNPNGEGLPHWPEYNQKEGYLQIGANTQAAQKLKDKEVAFWTNLFAKKAVEKPPQTEHIEL | – | – | – | Vmax (Kinetic properties [3]; [5]): 0.48 µmol/min/mg; Vmax/Km (Kinetic properties [3]; [5]): 17000 µL/min/mg; Vmax (Kinetic properties [4]; [5]): 1.4 µmol/min/mg; Vmax/Km (Kinetic properties [4]; [5]): 280000 µL/min/mg
7 | hCE2 (Homo sapiens) (protein) QDSASPIRTTHTGQVLGSLVHVKGANAGVQTFLGIPFAKPPLGPLRFAPPEPPESWSGVRDGTTHPAMCLQDLTAVESEFLSQFNMTFPSDSMSEDCLYLSIYTPAHSHEGSNLPVMVWIHGGALVFGMASLYDGSMLAALENVVVVIIQYRLGVLGFFSTGDKHATGNWGYLDQVAALRWVQQNIAHFGGNPDRVTIFGESAGGTSVSSLVVSPISQGLFHGAIMESGVALLPGLIASSADVISTVVANLSACDQVDSEALVGCLRGKSKEEILAINKPFKMIPGVVDGVFLPRHPQELLASADFQPVPSIVGVNNNEFGWLIPKVMRIYDTQKEMDREASQAALQKMLTLLMLPPTFGDLLREEYIGDNGDPQTLQAQFQEMMADSMFVIPALQVAHFQCSRAPVYFYEFQHQPSWLKNIRPPHMKADHGDELPFVFRSFFGGNYIKFTEEEEQLSRKMMKYWANFARNGNPNGEGLPHWPLFDQEEQYLQLNLQPAVGRALKAHRLQFWKKALPQKIQELEEPEERHTEL | – | – | – | Vmax (Kinetic properties [3]; [6]): 0.004 µmol/min/mg; Vmax/Km (Kinetic properties [3]; [6]): 450 µL/min/mg; Vmax (Kinetic properties [4]; [6]): 9.6 µmol/min/mg; Vmax/Km (Kinetic properties [4]; [6]): 1.2e+06 µL/min/mg
